# Results published in ChEMBL document CHEMBL3576786, “Discovery of target based novel pyrrolyl phenoxy derivatives as antimycobacterial agents: an in silico approach” (Eur J Med Chem, 2015).
# Key:
# [1] = test system: Mycobacterium tuberculosis; assay: Antimycobacterial activity against Mycobacterium tuberculosis H37Rv assessed as inhibition of bacterial growth after 5 days by Microplate Alamar Blue Assay; format: functional; settings: 120 h
# A549 = assay: Cytotoxicity against human A549 assessed as inhibition of cell proliferation by MTT assay; format: cell-based
# Summary of the method: (§1)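 MTT read-out; IC50 taken as the concentration giving a 50% drop in optical density of treated cells relative to untreated cells.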
# Vero = assay: Cytotoxicity against African green monkey Vero cells assessed as inhibition of cell proliferation by MTT assay; format: cell-based; settings: Chlorocebus sabaeus; summary of the method: as §1
structure (smiles),measurement,setting,value
Clc1ccccc1OCCOc1ccc(-n2cccc2)cc1,MIC,[1],25 µg/mL
Clc1ccc(OCCCOc2ccc(-n3cccc3)cc2)cc1,MIC,[1],6.25 µg/mL
c1ccc2c(OCCCOc3ccc(-n4cccc4)cc3)cccc2c1,IC50,A549,243 µM
same,MIC,[1],1.6 µg/mL
same,IC50,Vero,240 µM
Nc1cccc(OCCCOc2ccc(-n3cccc3)cc2)c1,MIC,[1],100 µg/mL
N#Cc1ccc(OCCOc2ccc(-n3cccc3)cc2)cc1,MIC,[1],6.25 µg/mL
O=Cc1ccc(OCCOc2ccc(-n3cccc3)cc2)cc1,MIC,[1],12.5 µg/mL
Cc1ccc(OCCCOc2ccc(-n3cccc3)cc2)cc1,MIC,[1],12.5 µg/mL
Cc1ccc(OCCOc2ccc(-n3cccc3)cc2)c(C)c1,MIC,[1],12.5 µg/mL
Cc1ccccc1OCCCOc1ccc(-n2cccc2)cc1,MIC,[1],25 µg/mL
O=Cc1ccc(OCCCOc2ccc(-n3cccc3)cc2)cc1,MIC,[1],12.5 µg/mL
Clc1ccc(OCCOc2ccc(-n3cccc3)cc2)cc1,MIC,[1],12.5 µg/mL
Nc1cccc(OCCOc2ccc(-n3cccc3)cc2)c1,MIC,[1],100 µg/mL
Fc1ccc(OCCOc2ccc(-n3cccc3)cc2)cc1,MIC,[1],6.25 µg/mL
Oc1ccccc1OCCCOc1ccc(-n2cccc2)cc1,MIC,[1],12.5 µg/mL
c1ccc(OCCCOc2ccc(-n3cccc3)cc2)cc1,MIC,[1],50 µg/mL
Oc1cc(O)cc(OCCOc2ccc(-n3cccc3)cc2)c1,IC50,A549,237 µM
same,MIC,[1],3.12 µg/mL
same,IC50,Vero,231 µM
Oc1cc(O)cc(OCCCOc2ccc(-n3cccc3)cc2)c1,IC50,A549,227 µM
same,MIC,[1],3.12 µg/mL
same,IC50,Vero,220 µM
Oc1cccc(OCCCOc2ccc(-n3cccc3)cc2)c1,MIC,[1],12.5 µg/mL
Oc1cc(OCCOc2ccc(-n3cccc3)cc2)ccc1Cl,MIC,[1],6.25 µg/mL
O=[N+]([O-])c1ccc(OCCOc2ccc(-n3cccc3)cc2)c([N+](=O)[O-])c1,MIC,[1],100 µg/mL
COc1cc(C=O)ccc1OCCOc1ccc(-n2cccc2)cc1,MIC,[1],6.25 µg/mL
Nc1ccc(OCCCOc2ccc(-n3cccc3)cc2)cc1,MIC,[1],50 µg/mL
c1ccc2cc(OCCCOc3ccc(-n4cccc4)cc3)ccc2c1,IC50,A549,235 µM
same,MIC,[1],3.12 µg/mL
same,IC50,Vero,238 µM
c1ccc(OCCOc2ccc(-n3cccc3)cc2)cc1,MIC,[1],50 µg/mL
Brc1ccc(OCCCOc2ccc(-n3cccc3)cc2)cc1,MIC,[1],6.25 µg/mL
Cc1cccc(OCCCOc2ccc(-n3cccc3)cc2)c1,MIC,[1],25 µg/mL
Cc1ccc(C)n1-c1ccc(OCCOc2ccc(-n3cccc3)cc2)cc1,MIC,[1],6.25 µg/mL
Clc1ccccc1OCCCOc1ccc(-n2cccc2)cc1,MIC,[1],25 µg/mL
O=[N+]([O-])c1ccc(OCCOc2ccc(-n3cccc3)cc2)cc1,MIC,[1],50 µg/mL
Ic1ccc(OCCCOc2ccc(-n3cccc3)cc2)cc1,MIC,[1],12.5 µg/mL
O=[N+]([O-])c1ccc(OCCCOc2ccc(-n3cccc3)cc2)c([N+](=O)[O-])c1,MIC,[1],100 µg/mL
Fc1ccc(OCCCOc2ccc(-n3cccc3)cc2)cc1,MIC,[1],6.25 µg/mL
Cc1cc(C)cc(OCCCOc2ccc(-n3cccc3)cc2)c1,MIC,[1],25 µg/mL
O=[N+]([O-])c1ccc(OCCCOc2ccc(-n3cccc3)cc2)cc1,MIC,[1],100 µg/mL
Nc1ccc(OCCOc2ccc(-n3cccc3)cc2)cc1,MIC,[1],100 µg/mL
Nc1ccccc1OCCCOc1ccc(-n2cccc2)cc1,MIC,[1],100 µg/mL
c1ccn(-c2ccc(OCCCOc3ccc(-n4cccc4)cc3)cc2)c1,MIC,[1],6.25 µg/mL
Oc1cc(OCCCOc2ccc(-n3cccc3)cc2)ccc1Cl,MIC,[1],6.25 µg/mL
Oc1cc(Cl)ccc1Oc1ccc(Cl)cc1Cl [TRICLOSAN],MIC,[1],10 µg/mL
Brc1ccccc1OCCCOc1ccc(-n2cccc2)cc1,MIC,[1],25 µg/mL
CCOc1cc(C=O)ccc1OCCOc1ccc(-n2cccc2)cc1,IC50,A549,217 µM
same,MIC,[1],3.12 µg/mL
same,IC50,Vero,211 µM
Cc1ccccc1OCCOc1ccc(-n2cccc2)cc1,MIC,[1],25 µg/mL
Oc1ccc(OCCOc2ccc(-n3cccc3)cc2)cc1,MIC,[1],12.5 µg/mL
COc1cc(C=O)ccc1OCCCOc1ccc(-n2cccc2)cc1,IC50,A549,210 µM
same,MIC,[1],3.12 µg/mL
same,IC50,Vero,212 µM
Brc1cccc(OCCCOc2ccc(-n3cccc3)cc2)c1,MIC,[1],25 µg/mL
c1ccn(-c2ccc(OCCOc3ccc(-n4cccc4)cc3)cc2)c1,MIC,[1],6.25 µg/mL
Cc1cccc(OCCOc2ccc(-n3cccc3)cc2)c1,MIC,[1],25 µg/mL
Oc1ccccc1OCCOc1ccc(-n2cccc2)cc1,MIC,[1],12.5 µg/mL
Cc1ccc(OCCCOc2ccc(-n3cccc3)cc2)c(C)c1,MIC,[1],25 µg/mL
Cc1cc(C)cc(OCCOc2ccc(-n3cccc3)cc2)c1,MIC,[1],50 µg/mL
Clc1cccc(OCCCOc2ccc(-n3cccc3)cc2)c1,MIC,[1],50 µg/mL
Oc1ccc(OCCCOc2ccc(-n3cccc3)cc2)cc1,MIC,[1],12.5 µg/mL
CCOc1cc(C=O)ccc1OCCCOc1ccc(-n2cccc2)cc1,IC50,A549,223 µM
same,MIC,[1],3.12 µg/mL
same,IC50,Vero,215 µM
Brc1cccc(OCCOc2ccc(-n3cccc3)cc2)c1,MIC,[1],25 µg/mL
Cc1ccc(C)n1-c1ccc(OCCCOc2ccc(-n3cccc3)cc2)cc1,IC50,A549,237 µM
same,MIC,[1],3.12 µg/mL
same,IC50,Vero,235 µM
N#Cc1ccc(OCCCOc2ccc(-n3cccc3)cc2)cc1,MIC,[1],6.25 µg/mL
c1ccc2cc(OCCOc3ccc(-n4cccc4)cc3)ccc2c1,IC50,A549,233 µM
same,MIC,[1],3.12 µg/mL
same,IC50,Vero,231 µM
Brc1ccccc1OCCOc1ccc(-n2cccc2)cc1,MIC,[1],25 µg/mL
Clc1cccc(OCCOc2ccc(-n3cccc3)cc2)c1,MIC,[1],25 µg/mL
Cc1ccc(C)c(OCCOc2ccc(-n3cccc3)cc2)c1,MIC,[1],25 µg/mL
Brc1ccc(OCCOc2ccc(-n3cccc3)cc2)cc1,MIC,[1],12.5 µg/mL
Oc1cccc(OCCOc2ccc(-n3cccc3)cc2)c1,MIC,[1],6.25 µg/mL
Cc1ccc(OCCOc2ccc(-n3cccc3)cc2)cc1,MIC,[1],25 µg/mL
Cc1ccc(C)c(OCCCOc2ccc(-n3cccc3)cc2)c1,MIC,[1],25 µg/mL
Ic1ccc(OCCOc2ccc(-n3cccc3)cc2)cc1,MIC,[1],12.5 µg/mL
NNC(=O)c1ccncc1 [ISONIAZID],IC50,A549,> 450 µM
same,MIC,[1],0.25 µg/mL
same,IC50,Vero,> 450 µM
c1ccc2c(OCCOc3ccc(-n4cccc4)cc3)cccc2c1,IC50,A549,215 µM
same,MIC,[1],3.12 µg/mL
same,IC50,Vero,220 µM
Nc1ccccc1OCCOc1ccc(-n2cccc2)cc1,MIC,[1],100 µg/mL
